Measured values from PubChem BioAssay.
Calls of active or inactive are those of the source.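 Rule for the calls, unless noted: active = calcium signal ratio cut to more than 3 SD under the fully stimulated control mean yet still positive, in both repeats and the primary screen; inactive = the rest.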

What follows are compounds tested against Short transient receptor potential channel 4 (Mus musculus) (UniProt Q9QUQ5) (assay: blockers of DAMGO-evoked TRPC4 calcium flux – cell-based, Fluo4, HEK293 TRPC4beta/mu-opioid, confirmation (AID 2636;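 active = calcium signal cut by more than 3 SD below the full-agonist control yet still positive, in both repeats and the earlier primary screen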)). Conditions: at 10 µM; hits give high values.
Outline: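 Test system: HEK293 stable line with TRPC4beta plus mu-opioid receptor; Probe or stimulus: DAMGO, mu-opioid agonist, submaximal dose then maximally activating dose; Timing: dye 45 min at room temperature, compound 110 s, submaximal DAMGO 110 s; Technique: kinetic fluorescence of Fluo4 calcium-sensitive dye, calcium influx; Replication: duplicates per compound.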

Sequence of Short transient receptor potential channel 4 (Mus musculus) (Q9QUQ5 whole entry, looked up): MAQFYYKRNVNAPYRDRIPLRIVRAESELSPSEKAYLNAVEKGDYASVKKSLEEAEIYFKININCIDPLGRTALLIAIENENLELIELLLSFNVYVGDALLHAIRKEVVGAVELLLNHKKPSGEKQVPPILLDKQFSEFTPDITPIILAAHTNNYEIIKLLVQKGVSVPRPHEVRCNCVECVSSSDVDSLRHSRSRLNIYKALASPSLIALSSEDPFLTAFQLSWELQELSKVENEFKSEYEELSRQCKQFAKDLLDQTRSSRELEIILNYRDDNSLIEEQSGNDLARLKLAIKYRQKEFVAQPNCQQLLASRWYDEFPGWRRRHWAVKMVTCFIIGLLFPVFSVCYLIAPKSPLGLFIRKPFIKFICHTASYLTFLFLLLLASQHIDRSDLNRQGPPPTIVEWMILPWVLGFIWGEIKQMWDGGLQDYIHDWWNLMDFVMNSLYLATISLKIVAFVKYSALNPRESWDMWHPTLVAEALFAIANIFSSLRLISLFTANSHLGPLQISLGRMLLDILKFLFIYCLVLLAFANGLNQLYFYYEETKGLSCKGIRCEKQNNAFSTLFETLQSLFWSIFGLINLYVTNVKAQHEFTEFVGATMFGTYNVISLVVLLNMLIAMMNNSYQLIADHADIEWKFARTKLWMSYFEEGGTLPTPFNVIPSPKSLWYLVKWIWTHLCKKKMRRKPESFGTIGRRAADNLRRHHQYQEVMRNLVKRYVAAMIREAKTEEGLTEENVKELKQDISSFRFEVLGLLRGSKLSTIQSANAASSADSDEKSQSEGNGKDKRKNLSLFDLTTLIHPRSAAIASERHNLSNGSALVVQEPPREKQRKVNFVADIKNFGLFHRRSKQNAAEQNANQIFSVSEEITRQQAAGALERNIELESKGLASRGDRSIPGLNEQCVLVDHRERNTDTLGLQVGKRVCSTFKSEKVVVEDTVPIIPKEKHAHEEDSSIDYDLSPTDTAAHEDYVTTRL

Compound | outcome | inhibition
c1ccc(Nc2nc(Nc3ccccc3)nc(N3CCNCC3)n2)cc1 | inactive | 
CN(C)C(CNc1ncnc2sc3c(c12)CCCC3)c1ccco1 (stereo not given) | inactive | 
CC(=O)Nc1ccc(CN2CCCC(C(=O)c3cccc(C(F)(F)F)c3)C2)cc1 (stereo not given) | inactive | 
NCCCn1c(C(=O)c2cc(Cl)c(N)c(Cl)c2)c2ccccc2[n+]1[O-] |  | 83% (active)
CCN1CCN(c2c(Cl)cccc2NC(=O)c2ccc3nsnc3c2)CC1 | inactive | 
COc1ccc(-c2cc(C(=O)NCC(c3ccccc3)N(C)C)c3ccccc3n2)cc1OC (stereo not given) | inactive | 
O=C(c1sc2ccccc2c1Cl)N(Cc1cccs1)C1CCS(=O)(=O)C1 (stereo not given) | inactive | 
O=S(=O)(c1ccccc1)c1nnn2c1nc(NC1CCN(Cc3ccccc3)CC1)c1cc(Cl)ccc12 | inactive | 
CCCc1c(O)nc(SCCN(CCC)CCC)[nH]c1=O | inactive | 
O=C(CCc1ccccc1)NNC(=S)NC(=O)c1ccc(Cl)cc1 | inactive | 
CCCCN(C)CCCNC(=O)CN1N=C(c2ccc(Cl)cc2)CCC1=O | inactive | 
CC1(C)CC(=O)c2cc(C(=O)NCc3ccco3)c(=O)n(-c3ccc(Cl)cc3)c2C1 | inactive | 
CCOC(=O)C1CCCN(C(c2ccccn2)c2c(C)[nH]c3ccccc23)C1 (stereo not given) | inactive | 
O=C(Nc1nnc(-c2ccccc2Cl)o1)c1nc2ccccc2s1 | inactive | 
CCCCC(c1nnnn1CC1CCCO1)N1CCN(c2nc3ccccc3s2)CC1 (stereo not given) | inactive | 
c1ccc2c(c1)CCN(c1ncnc3c1[nH]c1ccccc13)C2 | inactive | 
COc1ccc(C(CNCC(=O)Nc2ccccc2F)N(C)C)cc1 (stereo not given) | inactive | 
O=S(=O)(c1ccc(Cl)cc1)N1CCN2CCCC2C1 (stereo not given) | inactive | 
COc1cc(OC)c(CN2CCC(Cc3ccccc3)CC2)cc1Br | inactive | 
CCOC(=O)C1(CCOc2ccccc2)CCN(Cc2ccc(NC(C)=O)cc2)CC1 | inactive | 
O=C(C1CCCN(Cc2ccccc2)C1)N1CCc2ccccc2C1 (stereo not given) | inactive | 
Cc1csc2c(N3CCN(C(=S)Nc4ccc(F)cc4F)CC3)ncnc12 | inactive | 
Cc1ccc(C2(O)CN(c3ccccc3C)C3=[N+]2CCS3)cc1 (stereo not given) | inactive | 
CCn1cc(CN2CCCC(C(=O)Nc3ccc(-c4nc5ccccc5[nH]4)cc3)C2)c(C)n1 (stereo not given) | inactive | 
CN(C)C(CNC(=S)Nc1cccc(Cl)c1)c1cccnc1 (stereo not given) | inactive | 

These compounds were tested against Short transient receptor potential channel 4 (Mus musculus) (UniProt Q9QUQ5) (assay: blockers of DAMGO-evoked TRPC4 calcium flux – cell-based, second round, Fluo4, HEK293 TRPC4beta/mu-opioid, 1 µM, confirmation (AID 2637)). Conditions: at 1 µM; hits give high values.
Outline: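 Also added: sequential submaximal then maximal DAMGO stimulation; system: TRPC4beta/mu-opioid receptor HEK293 cells; compound: one dose, 1 µM final; signal: kinetic Fluo4 Ca2+ fluorescence reading; benchmarks: ECmax and compound-free wells; repeats: two replicates; times: Fluo4 loading 45 min at room temperature, compound 110 s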

Compound | outcome
O=C1/C(=C\c2cc(Cl)c(O)c(Cl)c2)SC(=S)N1Cc1ccccc1 | inactive
COc1ccc(C(=O)NC(=S)NNC(=O)c2c(-c3ccccc3)noc2C)cc1 | inactive
O=C(c1sc2ccccc2c1Cl)N(Cc1ccco1)C1CCS(=O)(=O)C1 (stereo not given) | inactive
Cc1cc(-c2ccc(C)c(S(=O)(=O)NCCCN(Cc3ccccc3)C(C)C)c2)on1 | inactive
CCc1nc(NCCc2ccccn2)c2nnn(Cc3ccccc3F)c2n1 | inactive
CN(C)CCCN(C(=O)c1ccc(S(=O)(=O)N2CCCc3ccccc32)cc1)c1nc2ccc(F)cc2s1 | inactive
CSCCC(NS(=O)(=O)c1ccc2c(c1)c(=O)n(C)c(=O)n2C)C(=O)NC1CCN(Cc2ccccc2)CC1 (stereo not given) | inactive
CCC1(c2ccc(F)cc2)NC(=O)N(CC(=O)c2cc(C)n(C3CC3)c2C)C1=O (stereo not given) | inactive
CN(C)CCCN(C(=O)c1ccc(C(=O)c2ccccc2)cc1)c1nc2ccc(F)cc2s1 | inactive
Cc1ccc(-n2cc(CNCC3CC(=O)N(C4CC4)C3)c(-c3cccc(C)c3)n2)cc1 (stereo not given) | inactive
CC1CCCN(CCCNC(=O)c2ccc3c(c2)N(Cc2ccccc2F)C(=O)c2ccccc2S3(=O)=O)C1 (stereo not given) | inactive
Cc1nc(/N=C(\N)NC(=O)NC2CCCCC2)nc2ccccc12 | inactive
COc1ccc(C(CNC(=O)c2cccc(NS(=O)(=O)c3ccc(C)c(F)c3)c2)N(C)C)cc1 (stereo not given) | inactive
CCN1CCN(c2ccc(S(=O)(=O)N3CCCCC3)cc2NC(=O)COc2ccccc2)CC1 | inactive
CCCN(CCC)CCCNC(=O)C1CCN(S(=O)(=O)c2cccc3nsnc23)CC1 | inactive
c1ccc(Nc2nc(Nc3ccccc3)nc(N3CCNCC3)n2)cc1 | inactive
CN(C)C(CNc1ncnc2sc3c(c12)CCCC3)c1ccco1 (stereo not given) | inactive
CC(=O)Nc1ccc(CN2CCCC(C(=O)c3cccc(C(F)(F)F)c3)C2)cc1 (stereo not given) | inactive
NCCCn1c(C(=O)c2cc(Cl)c(N)c(Cl)c2)c2ccccc2[n+]1[O-] | inactive
CCN1CCN(c2c(Cl)cccc2NC(=O)c2ccc3nsnc3c2)CC1 | inactive

Compound | outcome
COc1ccc(-c2cc(C(=O)NCC(c3ccccc3)N(C)C)c3ccccc3n2)cc1OC (stereo not given) | inactive
O=C(c1sc2ccccc2c1Cl)N(Cc1cccs1)C1CCS(=O)(=O)C1 (stereo not given) | inactive
O=S(=O)(c1ccccc1)c1nnn2c1nc(NC1CCN(Cc3ccccc3)CC1)c1cc(Cl)ccc12 | inactive
CCCc1c(O)nc(SCCN(CCC)CCC)[nH]c1=O | inactive
O=C(CCc1ccccc1)NNC(=S)NC(=O)c1ccc(Cl)cc1 | inactive
CCCCN(C)CCCNC(=O)CN1N=C(c2ccc(Cl)cc2)CCC1=O | inactive
CC1(C)CC(=O)c2cc(C(=O)NCc3ccco3)c(=O)n(-c3ccc(Cl)cc3)c2C1 | inactive
CCOC(=O)C1CCCN(C(c2ccccn2)c2c(C)[nH]c3ccccc23)C1 (stereo not given) | inactive
O=C(Nc1nnc(-c2ccccc2Cl)o1)c1nc2ccccc2s1 | inactive
CCCCC(c1nnnn1CC1CCCO1)N1CCN(c2nc3ccccc3s2)CC1 (stereo not given) | inactive
c1ccc2c(c1)CCN(c1ncnc3c1[nH]c1ccccc13)C2 | inactive
COc1ccc(C(CNCC(=O)Nc2ccccc2F)N(C)C)cc1 (stereo not given) | inactive
O=S(=O)(c1ccc(Cl)cc1)N1CCN2CCCC2C1 (stereo not given) | inactive
COc1cc(OC)c(CN2CCC(Cc3ccccc3)CC2)cc1Br | inactive
CCOC(=O)C1(CCOc2ccccc2)CCN(Cc2ccc(NC(C)=O)cc2)CC1 | inactive
O=C(C1CCCN(Cc2ccccc2)C1)N1CCc2ccccc2C1 (stereo not given) | inactive
Cc1csc2c(N3CCN(C(=S)Nc4ccc(F)cc4F)CC3)ncnc12 | inactive
Cc1ccc(C2(O)CN(c3ccccc3C)C3=[N+]2CCS3)cc1 (stereo not given) | inactive
CCn1cc(CN2CCCC(C(=O)Nc3ccc(-c4nc5ccccc5[nH]4)cc3)C2)c(C)n1 (stereo not given) | inactive
CN(C)C(CNC(=S)Nc1cccc(Cl)c1)c1cccnc1 (stereo not given) | inactive
